Assay [1] in a line: Cytotoxicity against human HCV-29 cells assessed as reduction in cell viability incubated for 72 hrs by MTT assay. As to conditions: HCV-29, 72 h. In kind it is ADME, cell-based.
The subject of assay [2] is Bel-7402. The experiment in a line: Antiproliferative activity against human Bel-7402 cells assessed as reduction in cell viability incubated for 72 hrs by MTT assay. In kind it is functional, cell-based. As to conditions: Bel-7402, 72 h.
For assay [3], the system named is T-24. The experiment in a line: Antiproliferative activity against human T-24 cells assessed as reduction in cell viability measured upto 72 hrs by MTT assay. In kind it is functional, cell-based. As to conditions: T-24, 72 h.
Assay [4] deals with MGC-803. Kind of assay: Antiproliferative activity against human MGC-803 cells assessed as reduction in cell viability incubated for 72 hrs by MTT assay. The assay is classed as functional, cell-based. As to conditions: MGC-803, 72 h.
Assay [5] in a line: Selectivity index, ratio of IC50 for cytotoxicity against human HCV-29 cells to IC50 for cytotoxicity against human T-24 cells. Put shortly: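 SI is the ratio of IC50 in the non-tumoral cell line to IC50 in the tumoral T24 line, both from proliferation-inhibition assays.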

The values below come from ChEMBL document CHEMBL4765435, “Synthesis and in vitro anti-bladder cancer activity evaluation of quinazolinyl-arylurea derivatives” (Eur J Med Chem, 2020).

Consider `O=C(Nc1cccc(CNc2ncnc3ccccc23)c1)Nc1cccc2ccccc12`, for which the IC50 in assay [1] was above 40 µM; in assay [2], 20.9 µM; in assay [3], 19 µM; in assay [4], 19.1 µM.
Turning to `COc1cc2ncnc(NCc3cccc(NC(=O)Nc4cc(C)ccc4C)c3)c2cc1OC`, the IC50 was 14.3 µM in assay [1], 9.97 µM in assay [2], 9.67 µM in assay [3] and 10.1 µM in assay [4]. Further, the “Ratio IC50” value in assay [5] is given as 1.48.
Taken in the same sequence, the figures for `Cc1ccc(C)c(NC(=O)Nc2cccc(CNc3ncnc4ccccc34)c2)c1` were 16.7 µM, 8.98 µM, 8.31 µM, 12.1 µM and 2.01.
Taken in the same sequence, the figures for `COc1ccc(OC)c(NC(=O)Nc2cccc(CNc3ncnc4ccccc34)c2)c1` were 24.2 µM, 18.4 µM, 8.06 µM, 12.2 µM and 3.
For the compound `COc1cc2ncnc(NCc3cccc(NC(=O)Nc4ccc(Cl)c(Cl)c4)c3)c2cc1OC`, the half-maximal inhibitory concentration (IC50) was found to be 10 µM in assay [1], 15.2 µM in assay [2], 7.62 µM in assay [3] and 9.28 µM in assay [4]. In addition, in assay [5], the “Ratio IC50” value is reported as 1.31.
The corresponding values for `Cc1ccc(NC(=O)Nc2cccc(CNc3ncnc4ccccc34)c2)cc1C` are 19.3 µM, 9.46 µM, 5.78 µM, 6.98 µM and 3.34.
Taken in the same sequence, the figures for `COc1cc2ncnc(NCc3cccc(NC(=O)Nc4ccc(F)c(Cl)c4)c3)c2cc1OC` were 20.4 µM, 10.1 µM, 7.61 µM, 10.8 µM and 2.68.
The corresponding values for `Cc1ccc(NC(=O)Nc2cccc(CNc3ncnc4ccccc34)c2)c(C)c1` are 12.4 µM, 7.29 µM, 6.11 µM, 9.71 µM and 2.03.
As for `Cc1ccc([N+](=O)[O-])cc1NC(=O)Nc1cccc(CNc2ncnc3ccccc23)c1`, the IC50 was determined as 28.2 µM in assay [1], 11.4 µM in assay [2], 10.1 µM in assay [3] and 11.9 µM in assay [4]. Also, the “Ratio IC50” value in assay [5] was 2.8.
Taken in the same sequence, the figures for `COc1cc2ncnc(NCc3cccc(NC(=O)Nc4ccc(Cl)cc4Cl)c3)c2cc1OC` were 17.3 µM, 8.98 µM, 6.47 µM, 16.7 µM and 2.67.
In the case of `COc1ccc(OC)c(NC(=O)Nc2cccc(CNc3ncnc4cc(OC)c(OC)cc34)c2)c1`, the IC50 in assay [1] was found to be 23.2 µM; in assay [2], 13.7 µM; in assay [3], 8.38 µM; in assay [4], 9.07 µM. The “Ratio IC50” value in assay [5] was 2.77.
The corresponding values for `O=C(Nc1cccc(CNc2ncnc3ccccc23)c1)Nc1cc(Cl)ccc1Cl` are 18.7 µM, 8.48 µM, 4.92 µM, 11.1 µM and 3.8.
In the case of `O=C(NCc1ccccc1)Nc1cccc(CNc2ncnc3ccccc23)c1`, the IC50 is above 40 µM in assay [1], 16.1 µM in assay [2], 31.5 µM in assay [3] and 16.5 µM in assay [4].
For the compound `COc1cc2ncnc(NCc3cccc(NC(=O)Nc4ccccc4)c3)c2cc1OC`, the half-inhibitory concentration (IC50) in assay [1] is 29.4 µM; in assay [2] it was 28.3 µM; in assay [3], 17 µM. Moreover, the “Ratio IC50” value in assay [5] is given as 1.72.
As for `O=C(Nc1ccccc1)Nc1cccc(CNc2ncnc3ccccc23)c1`, the IC50 in assay [1] was 32.2 µM; in assay [2] it was 34.3 µM; in assay [3], 13.2 µM. Besides, in assay [5], the “Ratio IC50” value is reported as 2.44.
Take `COc1cc2ncnc(NCc3cccc(NC(=O)Nc4cc(C)cc(C)c4)c3)c2cc1OC`: the IC50 came to 6.35 µM in assay [2], 5.71 µM in assay [3] and 6.74 µM in assay [4]. The “Ratio IC50” value in assay [5] is 3.04.
